Experimental data reported in ChEMBL document CHEMBL1131306, “Novel and specific respiratory syncytial virus inhibitors that target virus fusion” (J Med Chem, 1998).
pIC50: −log10 of the molar value.

How the values were obtained:
Assay type in all cases: functional, organism-based
Human betaherpesvirus 5 = experiment: Inhibitory concentration was evaluated against human cytomegalovirus (HCMV),strain Ad169.
How it was run: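 HCMV Ad169 engineered to encode β-glucuronidase. Human foreskin fibroblasts seeded 4 × 10^4/well on day 0. Compound added day 1 as 10 two-fold dilutions, each at least in duplicate, then virus added. Growth read as β-glucuronidase in culture on day 4. IC50 averaged; each compound run at least twice in different weeks, retested if IC50s differed over 2-fold.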

Human orthopneumovirus = experiment: Inhibitory concentration was evaluated against human respiratory syncytial virus,(HRSV) strain A2.
How it was run: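 HRSV strain A2 (160 PFU/well) on human foreskin fibroblasts seeded 4 × 10^4/well day 0. Compound added day 1, serially diluted 2-fold over 10 concentrations, at least in duplicate. After 4 days at 37 °C, virus growth quantified by ELISA. IC50 = 50% growth inhibition, averaged; tested in two separate weeks, retested if values differed over 2-fold.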

Human alphaherpesvirus 1 = experiment: Inhibitory concentration was evaluated against herpes simplex 1,strain patton.
How it was run: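 HSV-1 strain Patton in African green monkey kidney (Vero) cells, seeded 4 × 10^4/well on day 0. Compound added day 1 as 10 two-fold dilutions, at least in duplicate, then virus added. Growth measured by ELISA 28 h post-infection. IC50 = 50% growth inhibition, averaged; repeated in two different weeks, retested if over 2-fold apart.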

NC(=O)CCN(CCC(N)=O)S(=O)(=O)c1ccc(Nc2nc(Nc3ccc(S(=O)(=O)N(CCC(N)=O)CCC(N)=O)cc3)nc(Nc3ccc(-c4ccc(Nc5nc(Nc6ccc(S(=O)(=O)N(CCC(N)=O)CCC(N)=O)cc6)nc(Nc6ccc(S(=O)(=O)N(CCC(N)=O)CCC(N)=O)cc6)n5)cc4S(=O)(=O)O)c(S(=O)(=O)O)c3)n2)cc1
pIC50 (Human betaherpesvirus 5): 4.83
pIC50 (Human orthopneumovirus): 5.54
pIC50 (Human alphaherpesvirus 1): 4.75

NC(=O)CCNS(=O)(=O)c1cccc(Nc2nc(Nc3cccc(S(=O)(=O)NCCC(N)=O)c3)nc(Nc3ccc(-c4ccc(Nc5nc(Nc6cccc(S(=O)(=O)NCCC(N)=O)c6)nc(Nc6cccc(S(=O)(=O)NCCC(N)=O)c6)n5)cc4S(=O)(=O)O)c(S(=O)(=O)O)c3)n2)c1
pIC50 (Human betaherpesvirus 5): 5.92
pIC50 (Human orthopneumovirus): 6.62
pIC50 (Human alphaherpesvirus 1): < 4.60

CCCN(CCC)S(=O)(=O)c1cccc(Nc2nc(Nc3cccc(S(=O)(=O)N(CCC)CCC)c3)nc(Nc3ccc(-c4ccc(Nc5nc(Nc6cccc(S(=O)(=O)N(CCC)CCC)c6)nc(Nc6cccc(S(=O)(=O)N(CCC)CCC)c6)n5)cc4S(=O)(=O)O)c(S(=O)(=O)O)c3)n2)c1
pIC50 (Human betaherpesvirus 5): < 4.60
pIC50 (Human orthopneumovirus): < 4.60
pIC50 (Human alphaherpesvirus 1): < 4.60

NC(=O)CCN(CCC(N)=O)S(=O)(=O)c1cccc(Nc2nc(Nc3cccc(S(=O)(=O)N(CCC(N)=O)CCC(N)=O)c3)nc(Nc3ccc(-c4ccc(Nc5nc(Nc6cccc(S(=O)(=O)N(CCC(N)=O)CCC(N)=O)c6)nc(Nc6cccc(S(=O)(=O)N(CCC(N)=O)CCC(N)=O)c6)n5)cc4S(=O)(=O)O)c(S(=O)(=O)O)c3)n2)c1
pIC50 (Human betaherpesvirus 5): 4.73
pIC50 (Human orthopneumovirus): 7.30
pIC50 (Human alphaherpesvirus 1): < 4.60

Cc1ccc(S(=O)(=O)N(CCC(N)=O)CCC(N)=O)cc1Nc1nc(Nc2ccc(-c3ccc(Nc4nc(Nc5cc(S(=O)(=O)N(CCC(N)=O)CCC(N)=O)ccc5C)nc(Nc5cc(S(=O)(=O)N(CCC(N)=O)CCC(N)=O)ccc5C)n4)cc3S(=O)(=O)O)c(S(=O)(=O)O)c2)nc(Nc2cc(S(=O)(=O)N(CCC(N)=O)CCC(N)=O)ccc2C)n1
pIC50 (Human orthopneumovirus): < 4.60

Cc1cc(-c2ccc(Nc3nc(Nc4cccc(S(=O)(=O)N(CCC(N)=O)CCC(N)=O)c4)nc(Nc4cccc(S(=O)(=O)N(CCC(N)=O)CCC(N)=O)c4)n3)c(C)c2)ccc1Nc1nc(Nc2cccc(S(=O)(=O)N(CCC(N)=O)CCC(N)=O)c2)nc(Nc2cccc(S(=O)(=O)N(CCC(N)=O)CCC(N)=O)c2)n1
pIC50 (Human betaherpesvirus 5): < 4.60
pIC50 (Human orthopneumovirus): < 4.60
pIC50 (Human alphaherpesvirus 1): 4.60

COC(=O)c1cc(Nc2nc(Nc3cccc(S(=O)(=O)N(CCC(N)=O)CCC(N)=O)c3)nc(Nc3cccc(S(=O)(=O)N(CCC(N)=O)CCC(N)=O)c3)n2)ccc1-c1ccc(Nc2nc(Nc3cccc(S(=O)(=O)N(CCC(N)=O)CCC(N)=O)c3)nc(Nc3cccc(S(=O)(=O)N(CCC(N)=O)CCC(N)=O)c3)n2)cc1C(=O)OC
pIC50 (Human betaherpesvirus 5): < 4.60
pIC50 (Human orthopneumovirus): < 4.60

NC(=O)CCN(CCC(N)=O)S(=O)(=O)c1cccc(Nc2nc(Nc3cccc(S(=O)(=O)N(CCC(N)=O)CCC(N)=O)c3)nc(Nc3ccc(-c4ccc(Nc5nc(Nc6cccc(S(=O)(=O)N(CCC(N)=O)CCC(N)=O)c6)nc(Nc6cccc(S(=O)(=O)N(CCC(N)=O)CCC(N)=O)c6)n5)cc4CO)c(CO)c3)n2)c1
pIC50 (Human betaherpesvirus 5): < 4.60
pIC50 (Human orthopneumovirus): < 4.60
pIC50 (Human alphaherpesvirus 1): < 4.60

NC(=O)CCN(CCC(N)=O)S(=O)(=O)c1cccc(Nc2nc(Nc3cccc(S(=O)(=O)N(CCC(N)=O)CCC(N)=O)c3)nc(Nc3ccc(-c4ccc(Nc5nc(Nc6cccc(S(=O)(=O)N(CCC(N)=O)CCC(N)=O)c6)nc(Nc6cccc(S(=O)(=O)N(CCC(N)=O)CCC(N)=O)c6)n5)cc4C(=O)O)c(C(=O)O)c3)n2)c1
pIC50 (Human betaherpesvirus 5): 6.05
pIC50 (Human orthopneumovirus): 6.46
pIC50 (Human alphaherpesvirus 1): 5.12

NC(=O)CCN(CCC(N)=O)S(=O)(=O)c1cccc(Nc2nc(Nc3cccc(S(=O)(=O)N(CCC(N)=O)CCC(N)=O)c3)nc(Nc3ccc(CCc4ccc(Nc5nc(Nc6cccc(S(=O)(=O)N(CCC(N)=O)CCC(N)=O)c6)nc(Nc6cccc(S(=O)(=O)N(CCC(N)=O)CCC(N)=O)c6)n5)cc4S(=O)(=O)O)c(S(=O)(=O)O)c3)n2)c1
pIC50 (Human betaherpesvirus 5): < 4.60
pIC50 (Human orthopneumovirus): 4.65

Cc1cc(-c2cc(C)c(Nc3nc(Nc4cccc(S(=O)(=O)N(CCC(N)=O)CCC(N)=O)c4)nc(Nc4cccc(S(=O)(=O)N(CCC(N)=O)CCC(N)=O)c4)n3)cc2S(=O)(=O)O)c(S(=O)(=O)O)cc1Nc1nc(Nc2cccc(S(=O)(=O)N(CCC(N)=O)CCC(N)=O)c2)nc(Nc2cccc(S(=O)(=O)N(CCC(N)=O)CCC(N)=O)c2)n1
pIC50 (Human betaherpesvirus 5): 4.69
pIC50 (Human orthopneumovirus): 6.60
pIC50 (Human alphaherpesvirus 1): 4.70

NC(=O)CCN(CCC(N)=O)C(=O)c1cccc(Nc2nc(Nc3cccc(C(=O)N(CCC(N)=O)CCC(N)=O)c3)nc(Nc3ccc(-c4ccc(Nc5nc(Nc6cccc(C(=O)N(CCC(N)=O)CCC(N)=O)c6)nc(Nc6cccc(C(=O)N(CCC(N)=O)CCC(N)=O)c6)n5)cc4S(=O)(=O)O)c(S(=O)(=O)O)c3)n2)c1
pIC50 (Human orthopneumovirus): < 4.60

O=S(=O)(O)c1cc(Nc2nc(Nc3cccc(S(=O)(=O)N(CCO)CCO)c3)nc(Nc3cccc(S(=O)(=O)N(CCO)CCO)c3)n2)ccc1-c1ccc(Nc2nc(Nc3cccc(S(=O)(=O)N(CCO)CCO)c3)nc(Nc3cccc(S(=O)(=O)N(CCO)CCO)c3)n2)cc1S(=O)(=O)O
pIC50 (Human betaherpesvirus 5): 5.64
pIC50 (Human orthopneumovirus): 7.05
pIC50 (Human alphaherpesvirus 1): 4.83

NS(=O)(=O)c1cccc(Nc2nc(Nc3cccc(S(N)(=O)=O)c3)nc(Nc3ccc(-c4ccc(Nc5nc(Nc6cccc(S(N)(=O)=O)c6)nc(Nc6cccc(S(N)(=O)=O)c6)n5)cc4S(=O)(=O)O)c(S(=O)(=O)O)c3)n2)c1
pIC50 (Human betaherpesvirus 5): 5.92
pIC50 (Human orthopneumovirus): 5.77
pIC50 (Human alphaherpesvirus 1): 5.06

NC(=O)CCN(CCC(N)=O)S(=O)(=O)c1cccc(Nc2nc(Nc3cccc(S(=O)(=O)N(CCC(N)=O)CCC(N)=O)c3)nc(Nc3ccc(/C=C/c4ccc(Nc5nc(Nc6cccc(S(=O)(=O)N(CCC(N)=O)CCC(N)=O)c6)nc(Nc6cccc(S(=O)(=O)N(CCC(N)=O)CCC(N)=O)c6)n5)cc4S(=O)(=O)O)c(S(=O)(=O)O)c3)n2)c1
pIC50 (Human betaherpesvirus 5): < 4.60
pIC50 (Human orthopneumovirus): 6.82
pIC50 (Human alphaherpesvirus 1): 5.26
